Data reported in ChEMBL document CHEMBL2412956, “Synthesis and biological activity evaluation of 5-pyrazoline substituted 4-thiazolidinones” (Eur J Med Chem, 2013).

Experiments:
MCF7 [1] = test: Cytotoxicity against human MCF7 cells assessed as cell growth at 10 uM after 48 hrs by SRB assay relative to control; type: functional; settings: MCF7, 48 h, read-out: Activity
Summary of the method: (§1)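 This was the NCI primary screen, with compound added once at 10⁻⁵ M and cultures incubated for 48 h. The endpoint was sulforhodamine B protein staining. Results are expressed as percent growth of treated cells relative to untreated control cells.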

NCI-H322M = test: Cytotoxicity against human NCI-H322M cells after 48 hrs by SRB assay; type: functional
Summary of the method: (§2)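 This was the NCI 60-cell-line five-dose screen, using 10-fold dilutions from 100 to 0.01 μM and continuous 48-h exposure. Growth was read by sulforhodamine B protein staining relative to time-zero and untreated controls. […] Where an endpoint was not reached, the value was given as beyond the range tested.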

BT-549 [2] = test: Cytotoxicity against human BT549 cells assessed as cell growth at 10 uM after 48 hrs by SRB assay relative to control; type: functional; settings: BT-549, 48 h, read-out: Activity
Summary of the method: (§3)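 NCI 60-cell-line primary screen. Test agent added once at 10⁻⁵ M, cultures incubated 48 h, end point by sulforhodamine B protein staining read spectrophotometrically. Value is percent growth of treated cells relative to untreated control cells.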

Trypanosoma cruzi = test: Antitrypanosomal activity against […] form of Trypanosoma cruzi Y infected in monkey […] cells assessed as parasite growth inhibition after 15 hrs by trypan blue staining-based hemocytometric analysis; type: functional, organism-based
BT-549 [3] = test: Cytotoxicity against human BT549 cells after 48 hrs by SRB assay; type: functional; settings: BT-549, 48 h; summary of the method: as §2
K562 [4] = test: Cytotoxicity against human K562 cells after 48 hrs by SRB assay; type: functional; settings: K562, 48 h; summary of the method: as §2
MDA-MB-435 [5] = test: Cytotoxicity against human MDA-MB-435 cells after 48 hrs by SRB assay; type: functional; settings: MDA-MB-435, 48 h; summary of the method: as §2
UACC-62 [6] = test: Cytotoxicity against human UACC62 cells assessed as cell growth at 10 uM after 48 hrs by SRB assay relative to control; type: functional; settings: UACC-62, 48 h, read-out: Activity
Summary of the method: (§4)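 Single-dose NCI screen: compound at 10⁻⁵ M added to tumor cell cultures and incubated for 48 h. The SRB protein-binding dye end point was read spectrophotometrically. Results are percent growth of treated cells relative to untreated controls.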

HOP-92 = test: Cytotoxicity against human HOP92 cells after 48 hrs by SRB assay; type: functional; settings: HOP-92, 48 h; summary of the method: as §2
SR [7] = test: Cytotoxicity against human SR cells after 48 hrs by SRB assay; type: functional
Summary of the method: (§5)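 NCI 60-cell-line panel, five 10-fold concentrations from 100 μM to 0.01 μM (10⁻⁴ to 10⁻⁸ M) with 48-h continuous exposure. Growth was read by SRB protein staining against time-zero and untreated controls. […] Values beyond the tested range are expressed as greater or less than the limit.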

A549 [8] = test: Cytotoxicity against human A549 cells assessed as cell growth at 10 uM after 48 hrs by SRB assay relative to control; type: functional; settings: A549, 48 h, read-out: Activity; summary of the method: as §1
OVCAR-3 = test: Cytotoxicity against human OVCAR3 cells after 48 hrs by SRB assay; type: functional; settings: OVCAR-3, 48 h; summary of the method: as §2
SF-295 [9] = test: Cytotoxicity against human SF295 cells assessed as cell growth at 10 uM after 48 hrs by SRB assay relative to control; type: functional; settings: SF-295, 48 h, read-out: Activity; summary of the method: as §1
MCF7 [10] = test: Cytotoxicity against human MCF7 cells after 48 hrs by SRB assay; type: functional; settings: MCF7, 48 h; summary of the method: as §2
HL-60(TB) [11] = test: Cytotoxicity against human HL-60(TB) cells assessed as cell growth at 10 uM after 48 hrs by SRB assay relative to control; type: functional; settings: HL-60, 48 h, read-out: Activity; summary of the method: as §1
MOLT-4 [12] = test: Cytotoxicity against human MOLT4 cells after 48 hrs by SRB assay; type: functional; settings: MOLT-4, 48 h; summary of the method: as §2
A549 [13] = test: Cytotoxicity against human A549 cells after 48 hrs by SRB assay; type: functional; settings: A549, 48 h; summary of the method: as §2
HL-60(TB) [14] = test: Cytotoxicity against human HL-60(TB) cells after 48 hrs by SRB assay; type: functional; settings: HL-60, 48 h; summary of the method: as §2
A498 = test: Cytotoxicity against human A498 cells after 48 hrs by SRB assay; type: functional; settings: A498, 48 h; summary of the method: as §2
NCI-H460 [15] = test: Cytotoxicity against human NCI-H460 cells after 48 hrs by SRB assay; type: functional; settings: NCI-H460, 48 h; summary of the method: as §2
SR [16] = test: Cytotoxicity against human SR cells assessed as cell growth at 10 uM after 48 hrs by SRB assay relative to control; type: functional; settings: read-out: Activity; summary of the method: as §4
CCRF-CEM = test: Cytotoxicity against human CCRF-CEM cells assessed as cell growth at 10 uM after 48 hrs by SRB assay relative to control; type: functional; settings: read-out: Activity; summary of the method: as §1
MDA-MB-435 [17] = test: Cytotoxicity against human MDA-MB-435 cells assessed as cell growth at 10 uM after 48 hrs by SRB assay relative to control; type: functional; settings: MDA-MB-435, 48 h, read-out: Activity; summary of the method: as §1
UACC-62 [18] = test: Cytotoxicity against human UACC62 cells after 48 hrs by SRB assay; type: functional; settings: UACC-62, 48 h; summary of the method: as §5
SF-295 [19] = test: Cytotoxicity against human SF295 cells after 48 hrs by SRB assay; type: functional; settings: SF-295, 48 h; summary of the method: as §2
K562 [20] = test: Cytotoxicity against human K562 cells assessed as cell growth at 10 uM after 48 hrs by SRB assay relative to control; type: functional; settings: K562, 48 h, read-out: Activity; summary of the method: as §1
NCI-H460 [21] = test: Cytotoxicity against human NCI-H460 cells assessed as cell growth at 10 uM after 48 hrs by SRB assay relative to control; type: functional; settings: NCI-H460, 48 h, read-out: Activity; summary of the method: as §3
Hs-578T = test: Cytotoxicity against human Hs578T cells assessed as cell growth at 10 uM after 48 hrs by SRB assay relative to control; type: functional; settings: read-out: Activity; summary of the method: as §3
SK-MEL-5 = test: Cytotoxicity against human SK-MEL-5 cells after 48 hrs by SRB assay; type: functional; settings: SK-MEL-5, 48 h; summary of the method: as §5
RPMI-8226 [22] = test: Cytotoxicity against human RPMI8226 cells assessed as cell growth at 10 uM after 48 hrs by SRB assay relative to control; type: functional; settings: RPMI-8226, 48 h, read-out: Activity; summary of the method: as §1
HCT-116 = test: Cytotoxicity against human HCT116 cells after 48 hrs by SRB assay; type: functional; settings: HCT-116, 48 h; summary of the method: as §2
[23] = Cytotoxicity against human Hs 578T cells after 48 hrs by SRB assay; type: functional; summary of the method: as §2
T47D [24] = test: Cytotoxicity against human T47D cells after 48 hrs by SRB assay; type: functional; summary of the method: as §5
RPMI-8226 [25] = test: Cytotoxicity against human RPMI8226 cells after 48 hrs by SRB assay; type: functional; settings: RPMI-8226, 48 h; summary of the method: as §2
KM12 = test: Cytotoxicity against human KM12 cells assessed as cell growth at 10 uM after 48 hrs by SRB assay relative to control; type: functional; settings: KM12, 48 h, read-out: Activity; summary of the method: as §1
PC-3 [26] = test: Cytotoxicity against human PC3 cells assessed as cell growth at 10 uM after 48 hrs by SRB assay relative to control; type: functional; settings: PC-3, 48 h, read-out: Activity; summary of the method: as §1
T47D [27] = test: Cytotoxicity against human T47D cells assessed as cell growth at 10 uM after 48 hrs by SRB assay relative to control; type: functional; settings: read-out: Activity; summary of the method: as §4
MOLT-4 [28] = test: Cytotoxicity against human MOLT4 cells assessed as cell growth at 10 uM after 48 hrs by SRB assay relative to control; type: functional; settings: MOLT-4, 48 h, read-out: Activity; summary of the method: as §1
SF-539 = test: Cytotoxicity against human SF539 cells after 48 hrs by SRB assay; type: functional; settings: SF-539, 48 h; summary of the method: as §2
DU-145 = test: Cytotoxicity against human DU145 cells after 48 hrs by SRB assay; type: functional; settings: DU-145, 48 h; summary of the method: as §2
U-251 = test: Cytotoxicity against human U251 cells after 48 hrs by SRB assay; type: functional; settings: U-251, 48 h; summary of the method: as §5
NCI-H522 = test: Cytotoxicity against human NCI-H522 cells assessed as cell growth at 10 uM after 48 hrs by SRB assay relative to control; type: functional; settings: NCI-H522, 48 h, read-out: Activity; summary of the method: as §1
PC-3 [29] = test: Cytotoxicity against human PC3 cells after 48 hrs by SRB assay; type: functional; settings: PC-3, 48 h; summary of the method: as §2
HCT-15 = test: Cytotoxicity against human HCT15 cells after 48 hrs by SRB assay; type: functional; settings: HCT-15, 48 h; summary of the method: as §2
OVCAR-4 = test: Cytotoxicity against human OVCAR4 cells assessed as cell growth at 10 uM after 48 hrs by SRB assay relative to control; type: functional; settings: OVCAR-4, 48 h, read-out: Activity; summary of the method: as §1

## O=C1NC(=O)/C(=C/C(=O)N2N=C(c3ccc4ccccc4c3)CC2c2ccc(Cl)cc2)S1 (centres undefined)
MCF7 [1]
  growth at 10 µM: 34.4%
NCI-H322M
  GI50: 2.89 µM
  TGI: 100 µM
BT-549 [2]
  growth at 10 µM: 34.2%
Trypanosoma cruzi
  IC50: 0.3 µM
BT-549 [3]
  GI50: 2.16 µM
  TGI: 7.75 µM
K562 [4]
  GI50: 1.9 µM
  TGI: 11.2 µM
MDA-MB-435 [5]
  GI50: 2.7 µM
  TGI: 16.5 µM
UACC-62 [6]
  growth at 10 µM: 32.8%
HOP-92
  GI50: 1.17 µM
  TGI: 9.72 µM
SR [7]
  GI50: 1.98 µM
  TGI: 5.92 µM
A549 [8]
  growth at 10 µM: 30%
OVCAR-3
  GI50: 2.9 µM
  TGI: 10.6 µM
SF-295 [9]
  growth at 10 µM: -5.27%
MCF7 [10]
  GI50: 2.53 µM
  TGI: 14.1 µM
HL-60(TB) [11]
  growth at 10 µM: 13.5%
MOLT-4 [12]
  GI50: 1.64 µM
A549 [13]
  GI50: 3.06 µM
  TGI: 100 µM
HL-60(TB) [14]
  GI50: 3.2 µM
  TGI: 6.48 µM
A498
  GI50: 1.41 µM
  TGI: 5.38 µM
NCI-H460 [15]
  GI50: 1.89 µM
  TGI: 4.7 µM
SR [16]
  growth at 10 µM: 10.6%
CCRF-CEM
  growth at 10 µM: 16.7%
MDA-MB-435 [17]
  growth at 10 µM: 39.5%
UACC-62 [18]
  GI50: 2.66 µM
  TGI: 12.8 µM
SF-295 [19]
  GI50: 2.45 µM
  TGI: 9.12 µM
K562 [20]
  growth at 10 µM: 24.6%
NCI-H460 [21]
  growth at 10 µM: 25.9%
Hs-578T
  growth at 10 µM: 35.6%
SK-MEL-5
  GI50: 2.09 µM
  TGI: 22.5 µM
RPMI-8226 [22]
  growth at 10 µM: 2.48%
HCT-116
  GI50: 3.01 µM
  TGI: 13.9 µM
[23]
  GI50: 1.94 µM
  TGI: 8.26 µM
T47D [24]
  GI50: 1.53 µM
  TGI: 9.4 µM
RPMI-8226 [25]
  GI50: 1.97 µM
  TGI: 5.88 µM
KM12
  growth at 10 µM: 25.8%
PC-3 [26]
  growth at 10 µM: 36%
T47D [27]
  growth at 10 µM: 39.3%
MOLT-4 [28]
  growth at 10 µM: 11.5%
SF-539
  GI50: 2.43 µM
  TGI: 5.79 µM
DU-145
  GI50: 4.27 µM
  TGI: 100 µM
U-251
  GI50: 2.58 µM
  TGI: 13.2 µM
NCI-H522
  growth at 10 µM: 23.2%
PC-3 [29]
  GI50: 4.94 µM
  TGI: 100 µM
HCT-15
  GI50: 2.41 µM
  TGI: 100 µM

## COc1ccc(C2CC(c3ccc4ccccc4c3)=NN2C2SC(=O)N(CN3CCOCC3)C2=O)cc1 (centres undefined)
OVCAR-4
  growth at 10 µM: 67.5%
